Where a SMILES comes first, the peptide text is derived from it. [ ]: non-standard residue; d: D form.
Tests used:
WD-fed LDLr-/- mice [1] = test: In vivo safety during 10-week daily oral dosing; parameters: species or system mouse
In short: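 Mice were weaned at 4 weeks and fed chow, then switched at 8–12 weeks to Western diet for 10 weeks. Test compound was dissolved by sonication in PBS (pH 7.4) with 1% sucrose, given ad libitum in drinking water at 180 µM and refreshed daily or every other day. Vehicle controls received PBS/1% sucrose. Liver enzyme activities in plasma were measured by enzymatic assays.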

[2] = LC-MS SIM quantitation of peptide levels in feces; type: in vivo, mouse; details: pharmacokinetic and excretion studies, result in words
In short: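 Intact test compound was measured in extracted feces by LC-MS selected ion monitoring of the parent ions. Standard curves came from two independent extractions. Fecal samples were taken at week 5 (n=4 mice per group) and measured in duplicate. Daily dry fecal output was weighed over 24 h in individually housed mice. Expected maximum fecal level was calculated from the 0.18 mM drinking-water concentration, water intake and fecal output.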

[3] = Pharmacokinetics, LC-MS SIM quantitation in plasma; type: in vivo, mouse; details: pharmacokinetic and excretion studies, result in words
WD-fed LDLr-/- mice [4] = test: Plasma total cholesterol in peptide-treated WD-fed mice; type: in vivo, mouse
In short: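 Western-diet-fed LDLr-/- mice received test compound at 180 µM in drinking water (PBS pH 7.4, 1% sucrose; vehicle controls) starting with the diet switch. Plasma total cholesterol was measured enzymatically at the two-week blood draw. Results given as mean ± SD.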

[5] = test system: gut microbiota from cecum of WD-fed LDLr-/- mice; test: In vitro en masse gut microbiota screening assay; type: cell-based, mouse; details: en masse screen, result in words
In short: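 Cecal contents came from female LDLr-/- mice (8–10 weeks) fed WD for two weeks, pooled from 3 co-housed mice, with all steps anaerobic. The PBS suspension was diluted 1:12.5 in Chopped Meat Carbohydrate Broth and dosed with test compound at a final 16 or 64 µM. Ampicillin (4 µg/mL) and chloramphenicol (8 µg/mL) were controls. Samples ran 20 h at 37 °C with hourly OD600, then 16S sequencing gave genus-level Shannon diversity and the Bacteroidetes:Firmicutes ratio.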

WD-fed LDLr-/- mice [6] = test: Analysis of atherosclerosis; type: in vivo, mouse; details: completion of the 10-week study, en face staining, vs vehicle
In short: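 LDLr-/- mice, moved from chow to Western diet (15.8% fat, 1.25% cholesterol, no cholate) at 8–12 weeks, given test compound at 180 µM in drinking water (PBS pH 7.4, 1% sucrose; vehicle alone for controls) for 10 weeks. Lesions assessed by en face staining of the entire aorta and by aortic root sectioning. n=8 treated, 18 vehicle; mean ± SD, one-way ANOVA with Dunnett test.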

[7] = 10 weeks daily oral administration, n=7 treated mice

**Q.** What does the source list for `CC(C)C[C@@H]1NC(=O)[C@@H](Cc2c[nH]c3ccccc23)NC(=O)[C@H](CCCCN)NC(=O)[C@@H](Cc2c[nH]cn2)NC(=O)[C@H](CO)NC(=O)[C@@H](Cc2c[nH]cn2)NC(=O)[C@H](CCCCN)NC(=O)[C@@H](Cc2c[nH]c3ccccc23)NC1=O` [peptide 1] (cyclo([dW]L[dW]K[dH]S[dH]K))?
**A.** signs of discomfort or toxicity (WD-fed LDLr-/- mice [1]; 10-week daily-dosing regimen, ad libitum in the drinking water, ~35 mg/kg/day): no signs of discomfort or toxicity; liver weights and spleen weights (WD-fed LDLr-/- mice [1]; [7]): did not significantly differ from vehicle controls; plasma levels of ALT and AST (WD-fed LDLr-/- mice [1]; [7]): did not significantly differ from vehicle controls; body weights (WD-fed LDLr-/- mice [1]; during the 10-week treatment, n=7 treated mice): did not differ from vehicle controls; stability in the gut [2]: remain largely intact throughout the gut; oral systemic bioavailability [3]: non-absorbable (lack oral systemic bioavailability); reduction of plasma total cholesterol compared to the untreated WD group (WD-fed LDLr-/- mice [4]; two-week time point, oral in drinking water, ~35 mg/kg/day): 37%; remodeling of the microbiota community in vitro [5]: did remodel the microbiota community in vitro; reduction of whole aorta atherosclerotic lesion area (WD-fed LDLr-/- mice [6]): 37%

**Q.** Which “total plasma cholesterol compared to vehicle controls” value (WD-fed LDLr-/- mice [4]; 2-wk timepoint, oral dosing, result in words) does the source give for `NC(=O)CC[C@@H]1NC(=O)[C@@H](Cc2c[nH]cn2)NC(=O)[C@H](Cc2c[nH]cn2)NC(=O)[C@@H](CCC(N)=O)NC(=O)[C@H](Cc2ccc(O)cc2)NC(=O)[C@@H](Cc2c[nH]c3ccccc23)NC(=O)[C@H](Cc2c[nH]c3ccccc23)NC(=O)[C@@H](Cc2ccccc2)NC1=O` [peptide 15] (cyclo(H[dH]Q[dF]W[dW]Y[dQ])) here?
**A.** did not reduce plasma total cholesterol levels

**Q.** And the “remodeling of the microbiota community in vitro” value [5]?
**A.** remodeled the gut microbiota in vitro, but not toward a CHD-like state
